Data as given in ChEMBL document CHEMBL1157289, “Antiparasitic activity of some xanthones and biflavonoids from the root bark of Garcinia livingstonei” (J Nat Prod, 2006).

Tests used:
[1] = test system: Trypanosoma brucei brucei; test: Antitrypanosomal activity against Trypanosoma brucei brucei; format: functional, organism-based
MRC5 = test: Cytotoxicity against human MRC5 cells by alamar-blue assay; format: cell-based
How it was run: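 Cells seeded at 5000/well, washed after 24 h, then given 4-fold dilutions in RPMI + 5% FCS, final DMSO below 0.5%. 7 days at 37 °C, 5% CO2, untreated controls included.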

Trypanosoma cruzi [2] = test: Antitrypanosomal activity against Trypanosoma cruzi in mouse peritoneal macrophages; format: functional, organism-based
How it was run: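 Primary mouse peritoneal macrophages, 30 000/well, infected after 24 h with about 10 000 trypomastigotes alongside 4-fold drug dilutions. 7 days at 37 °C, 5% CO2.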

Plasmodium falciparum = test: Antiplasmodial activity against chloroquine-sensitive Plasmodium falciparum Ghana by LDH reporter assay; format: functional, organism-based
Leishmania infantum = test: Antileishmanial activity against Leishmania infantum MHOM/MA(BE)/67 amastigotes in mouse peritoneal macrophages; format: functional, organism-based
How it was run: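 Amastigotes from serially passaged Syrian hamster infection; macrophages elicited by intraperitoneal 2% starch, harvested 24-48 h later. 5-day incubation; Giemsa-stained microscopic count; % reduction of parasite burden vs control, IC50 determined.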

Trypanosoma cruzi [3] = test: Antitrypanosomal activity against Trypanosoma cruzi trypomastigotes assessed as immobilized trypomastigotes after 48 hrs; format: functional
[4] = Cytotoxicity in Leishmania infantum MHOM/MA(BE)/67 amastigotes infected mouse peritoneal macrophages; format: cell-based; conditions: macrophage

Row | Compound | IC50 [1] [µM] | IC50 (Trypanosoma cruzi [2]) [µM] | IC50 (Plasmodium falciparum) [µM] | IC50 (Leishmania infantum) [µM] | IC50 (MRC5) [µM] | MC100 (Trypanosoma cruzi [3]) [µM] | Activity [4]
1 | C=CC(C)(C)c1cc(O)c2oc3c4c(ccc3c(=O)c2c1O)C=CC(C)(C)O4 | – | – | – | – | – | 8 | –
2 | COc1ccc([C@@H]2CC(=O)c3c(O)cc(O)c([C@@H]4C(=O)c5c(O)cc(O)cc5O[C@H]4c4ccc(O)cc4)c3O2)cc1 | 28.3 | 34.7 | 6 | > 64 | 38 | – | –
3 | CC1=C[C@H](c2cc(O)c3c(=O)c4cccc(O)c4oc3c2O)[C@](C)(/C=C/c2cc(O)c3c(=O)c4cccc(O)c4oc3c2O)CC1 [GARCILIVIN A] | 0.4 | 4 | 6.7 | 32 | 2 | – | Toxic
4 | CC1=C[C@@H](c2cc(O)c3c(=O)c4cccc(O)c4oc3c2O)[C@](C)(/C=C/c2cc(O)c3c(=O)c4cccc(O)c4oc3c2O)CC1 [GARCIVILIN C] | 7.7 | 39.2 | > 64 | > 64 | 52.3 | – | –
5 | O=C1c2c(O)cc(O)cc2O[C@H](c2ccc(O)cc2)[C@H]1c1c(O)cc(O)c2c(=O)cc(-c3ccc(O)c(O)c3)oc12 [MORELLOFLAVONE] | – | – | – | – | > 64 | – | –

Continued, in another order:

Row | IC50 [1] [µM] | IC50 (Trypanosoma cruzi [2]) [µM] | IC50 (Plasmodium falciparum) [µM] | IC50 (Leishmania infantum) [µM] | Compound | IC50 (MRC5) [µM] | MC100 (Trypanosoma cruzi [3]) [µM] | Activity [4]
6 | 0.87 | 7 | 10 | 27 | CC(C)=CCc1cc(O)c2c(=O)c3cccc(O)c3oc2c1O | > 32 | – | –
7 | 5 | 8 | 52 | > 64 | CC(C)=CCCC1(C)C=Cc2c(cc(O)c3c(=O)c4cccc(O)c4oc23)O1 (stereo not drawn) | > 64 | – | –
8 | 2 | 5.7 | 59 | > 64 | CC(C)=CCC/C(C)=C/Cc1c(O)cc(O)c2c(=O)c3cccc(O)c3oc12 | > 64 | – | –
